The labels stand for the following.
B1: tRNA (parent)
chain: GUUCCGUUGGCGUAAUGGUAACGCGUCUCCCUCCUAAGGAGAAGACUGCGGGUUCGAGUCCCGUACGGAACG

38 variants from the RNAGym collection of RNA variant scans (doi:10.1038/s41586-018-0170-7) can be followed below.

The variants in the series derive from B1. The series can be described thus: yeast fitness, log relative to wild type (ln ratio); higher = fitter; tRNA-Arg(CCU), competitive growth, 37 C, 1 M NaCl. Put shortly:
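Genotype fitness is expressed as the natural log of its generations over those of the wild type. Each pool of the tRNA-Arg(CCU) variant library, carried on a HIS3 centromeric plasmid in BY4742 lacking the chromosomal gene, came from one of two independent transformations and grew 4 generations in SC-HIS at 30 °C before ~6.5 generations (~26.5 h) in SC-HIS 1M NaCl at 37 °C. Generation numbers used OD-scaled log2 output/input frequencies from 125 bp paired-end Illumina sequencing, combined across replicates by inverse-variance weighting.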
GUUCCGUUGGCGUAAUGGUAACGCGUCUCCCUCCUAAGGAGACGACUGCGGGUUCGAGUCCCGUAAGGAACG: the “yeast fitness (ln)” value was -0.0164.

Take GUUCCGUUGGCGUAAUGGUAACGCGUCUCCCUCCUAAGGAGACGACUGCGGGUUCGAGUCCCGUAAGGAAUG: the “yeast fitness (ln)” value was -0.117.

Consider GUUCCGUUGGCGUAAUGGUAACGCGUCUCCCUCCUAAGGAGAAGAUUGCGGGUUCGAGUCCCGUACGGGGUG, for which the “yeast fitness (ln)” value was -0.237.

As for GUUCCGUUGGCGUAAUGGUAACGCGUCUCCCUCCUAAGGAGAAGAUUGCGGGUUCGAGUCCCGUACGGAAUG, the “yeast fitness (ln)” value is -0.00784.

Consider GUUCCGUUGGCGUAAUGGUAACGCGUCUCCCUCCUAAGGAGAAGAUUGCGGGUUCGAGUCCCGUACGGAACG, for which the “yeast fitness (ln)” value was determined as 0.0114.

For GUUCCGUUGGCGUAAUGGUAACGCGUCUCCCUCCUAAGGAGACGACUGCGGGUUCGAGUCCCGUAAGGGUUG, the “yeast fitness (ln)” value was -0.398.

For the variant GUUCCGUUGGCGUAAUGGUAACGCGUCUCCCUCCUAAGGAGAAGAUUGCGGGUUCGAGUCCCGUAUGGAAUG, the “yeast fitness (ln)” value is -0.0591.

Consider GUUCCGUUGGCGUAAUGGUAACGCGUCUCCCUCCUAAGGAGACGACUGCGGGUUCGAGUCCCGUAAGGAUCG, for which the “yeast fitness (ln)” value is -0.0764.

As for GUUCCGUUGGCGUAAUGGUAACGCGUCUCCCUCCUAAGGAGACGACUGCGGGUUCGAGUCCCGUAAGGAGCG, the “yeast fitness (ln)” value is -0.0269.

For GUUCCGUUGGCGUAAUGGUAACGCGUCUCCCUCCUAAGGAGACGAUUGCGGGUUCGAGUCCCGUAUGGGACG, the “yeast fitness (ln)” value is -0.172.

On to GUUCCGUUGGCGUAAUGGUAACGCGUCUCCCUCCUAAGGAGACGACUGCGGGUUCGAGUCCCGUAUGGAAUG, for which the “yeast fitness (ln)” value was -0.206.

For GUUCCGUUGGCGUAAUGGUAACGCGUCUCCCUCCUAAGGAGAAGAUUGCGGGUUCGAGUCCCGUACGGAGCG, the “yeast fitness (ln)” value is -0.00475.

GUUCCGUUGGCGUAAUGGUAACGCGUCUCCCUCCUAAGGAGAAGAUUGCGGGUUCGAGUCCCGUACGGAUCG: the “yeast fitness (ln)” value was found to be 0.00508.

Take GUUCCGUUGGCGUAAUGGUAACGCGUCUCCCUCCUAAGGAGACGAUUGCGGGUUCGAGUCCCGUAUGGAACG: the “yeast fitness (ln)” value was -0.0822.

As to GUUCCGUUGGCGUAAUGGUAACGCGUCUCCCUCCUAAGGAGACGACUGCGGGUUCGAGUCCCGUAUGGGGCG, the “yeast fitness (ln)” value is -0.166.

GUUCCGUUGGCGUAAUGGUAACGCGUCUCCCUCCUAAGGAGACGACUGCGGGUUCGAGUCCCGUAUGGGUCG: the “yeast fitness (ln)” value was -0.224.

As for GUUCCGUUGGCGUAAUGGUAACGCGUCUCCCUCCUAAGGAGACGACUGCGGGUUCGAGUCCCGUAAGGAGUG, the “yeast fitness (ln)” value was -0.105.

As to GUUCCGUUGGCGUAAUGGUAACGCGUCUCCCUCCUAAGGAGACGAUUGCGGGUUCGAGUCCCGUAUGGAGUG, the “yeast fitness (ln)” value is -0.149.

For the variant GUUCCGUUGGCGUAAUGGUAACGCGUCUCCCUCCUAAGGAGACGACUGCGGGUUCGAGUCCCGUAUGGAUUG, the “yeast fitness (ln)” value was -0.358.

Consider GUUCCGUUGGCGUAAUGGUAACGCGUCUCCCUCCUAAGGAGAAGACUGCGGGUUCGAGUCCCGUAAGGAACG, for which the “yeast fitness (ln)” value was -0.00943.

In the case of GUUCCGUUGGCGUAAUGGUAACGCGUCUCCCUCCUAAGGAGAAGAUUGCGGGUUCGAGUCCCGUAUGGGAUG, the “yeast fitness (ln)” value was -0.396.

Regarding GUUCCGUUGGCGUAAUGGUAACGCGUCUCCCUCCUAAGGAGACGACUGCGGGUUCGAGUCCCGUAUGGAUCG, the “yeast fitness (ln)” value is -0.105.

Consider GUUCCGUUGGCGUAAUGGUAACGCGUCUCCCUCCUAAGGAGACGACUGCGGGUUCGAGUCCCGUAUGGAGCG, for which the “yeast fitness (ln)” value is -0.0981.

GUUCCGUUGGCGUAAUGGUAACGCGUCUCCCUCCUAAGGAGACGACUGCGGGUUCGAGUCCCGUAAGGAUUG: the “yeast fitness (ln)” value was -0.268.

For GUUCCGUUGGCGUAAUGGUAACGCGUCUCCCUCCUAAGGAGAAGAUUGCGGGUUCGAGUCCCGUAAGGAGUG, the “yeast fitness (ln)” value was -0.0671.

For GUUCCGUUGGCGUAAUGGUAACGCGUCUCCCUCCUAAGGAGAAGAUUGCGGGUUCGAGUCCCGUAUGGAACG, the “yeast fitness (ln)” value was -0.000909.

With GUUCCGUUGGCGUAAUGGUAACGCGUCUCCCUCCUAAGGAGAAGAUUGCGGGUUCGAGUCCCGUAAGGAACG, the “yeast fitness (ln)” value is -0.0399.

For the variant GUUCCGUUGGCGUAAUGGUAACGCGUCUCCCUCCUAAGGAGAAGAUUGCGGGUUCGAGUCCCGUAUGGAUCG, the “yeast fitness (ln)” value is -0.103.

GUUCCGUUGGCGUAAUGGUAACGCGUCUCCCUCCUAAGGAGAAGAUUGCGGGUUCGAGUCCCGUAUGGAGCG: the “yeast fitness (ln)” value is -0.0429.

With GUUCCGUUGGCGUAAUGGUAACGCGUCUCCCUCCUAAGGAGACGAUUGCGGGUUCGAGUCCCGUAUGGAUUG, the “yeast fitness (ln)” value is -0.211.

Regarding GUUCCGUUGGCGUAAUGGUAACGCGUCUCCCUCCUAAGGAGAAGAUUGCGGGUUCGAGUCCCGUAAGGGGCG, the “yeast fitness (ln)” value was -0.0653.

Turning to GUUCCGUUGGCGUAAUGGUAACGCGUCUCCCUCCUAAGGAGAAGAUUGCGGGUUCGAGUCCCGUAAGGGUCG, the “yeast fitness (ln)” value was -0.0373.

Consider GUUCCGUUGGCGUAAUGGUAACGCGUCUCCCUCCUAAGGAGACGAUUGCGGGUUCGAGUCCCGUACGGAAUG, for which the “yeast fitness (ln)” value was -0.00724.

Take GUUCCGUUGGCGUAAUGGUAACGCGUCUCCCUCCUAAGGAGAAGAUUGCGGGUUCGAGUCCCGUAUGGAUUG: the “yeast fitness (ln)” value is -0.148.

For GUUCCGUUGGCGUAAUGGUAACGCGUCUCCCUCCUAAGGAGAAGAUUGCGGGUUCGAGUCCCGUAAGGAGCG, the “yeast fitness (ln)” value is -0.0456.

On to GUUCCGUUGGCGUAAUGGUAACGCGUCUCCCUCCUAAGGAGAAGAUUGCGGGUUCGAGUCCCGUAAGGAUCG, for which the “yeast fitness (ln)” value amounted to 0.00705.

Regarding GUUCCGUUGGCGUAAUGGUAACGCGUCUCCCUCCUAAGGAGACGAUUGCGGGUUCGAGUCCCGUAUGGGUCG, the “yeast fitness (ln)” value is -0.121.

In the case of GUUCCGUUGGCGUAAUGGUAACGCGUCUCCCUCCUAAGGAGACGAUUGCGGGUUCGAGUCCCGUAUGGGGCG, the “yeast fitness (ln)” value was -0.117.
